Source: ChEMBL document CHEMBL4680104, “Structure-Based Optimization of Small-Molecule Inhibitors for the β-Catenin/B-Cell Lymphoma 9 Protein-Protein Interaction” (J Med Chem, 2018)
Calls of active or inactive are those of the source. The rule behind the calls is not given here.

Experiments:
[1] = Effect on HPRT mRNA expression in human SW480 cells at 8 uM incubated for 24 hrs by qPCR analysis relative to control; assay type: ADME, cell-based; conditions: read-out: FC
Procedure, shortened: (§1)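 SW480 cells at 1 × 10^6/mL were treated with inhibitor for 24 h. Total RNA was extracted with TRIzol and cDNA made by first-strand synthesis. SYBR green qPCR used human HPRT primers, with CT values normalised to GAPDH as internal reference. Performed in triplicate.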

[2] = biological target: T1, beta-catenin-B-cell lymphoma 9 protein complex (Homo sapiens) (UniProt P35222+O00512); assay: Inhibition of protein interaction between beta-catenin /BCL9 in human SW480 cells assessed as reduction in Wnt target genes by measuring cyclin D1 protein expression at 2 to 8 uM incubated for 24 hrs by Western blot analysis; assay type: cell-based; conditions: dose 2-8 µM
Procedure, shortened: (§2)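 SW480 cells at 1 × 10^6 cells/mL were treated with a range of inhibitor concentrations for 24 h. Cells were lysed in Tris/NaCl/NP-40/deoxycholate/SDS buffer with protease inhibitors. Lysates were run on 8% SDS-PAGE and blotted to nitrocellulose. Blots were probed overnight at 4 °C for total β-catenin (mostly the E-cadherin-bound pool), active β-catenin (dephosphorylated S37/T41), cyclin D1, c-myc and β-tubulin. Detection used infrared secondary antibodies. Duplicate.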

[3] = Drug level in human HCT-116 cells assessed as per million cells at 50 uM incubated for 6 hrs at 37 degC in presence of DMEM media with 10% FBS; assay type: ADME, cell-based; conditions: hct-116, 6 h
Procedure, shortened: (§3)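 Cells were incubated with 50 μM compound for 6 h in 5 mL DMEM with 10% FBS, at 37 °C or at 4 °C. Cell-bound compound was quantified by a previously described method and expressed as nmol per million cells. The 4 °C incubation was used to estimate binding to the cell membrane through nonspecific association.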

[4] = biological target: T1, beta-catenin-B-cell lymphoma 9 protein complex (Homo sapiens); assay: Inhibition of protein interaction between beta-catenin /BCL9 in human SW480 cells assessed as reduction in Wnt target genes by measuring c-Myc protein expression at 25 to 100 uM incubated for 24 hrs by Western blot analysis; assay type: cell-based; conditions: dose 25-100 µM; procedure, shortened: as §2
[5] = Drug level in human HCT-116 cells assessed as cell membrane bound compound level at 50 uM incubated for 6 hrs at 4 degC in presence of DMEM media with 10% FBS; assay type: ADME, cell membranes; conditions: hct-116, 6 h; procedure, shortened: as §3
[6] = Effect on HPRT mRNA expression in human SW480 cells at 100 uM incubated for 24 hrs by qPCR analysis relative to control; assay type: ADME, cell-based; conditions: read-out: FC; procedure, shortened: as §1

For Cc1cc(F)ccc1-c1cc(NC(=O)c2ccc(O[C@H]3CCNC3)c(-c3ccc(F)c(F)c3)c2)ccc1O[C@H]1CCNC1.Cl.Cl, which fold induction at 8 µM [1] is on record?
The fold induction at 8 µM was 0.124.

Which inhibition [2] does the source give for Cl.Cl.O=C(Nc1ccc(O[C@H]2CCNC2)c(-c2ccc(F)cc2)c1)c1ccc(O[C@H]2CCNC2)c(-c2ccc3ccsc3c2)c1 here?
The inhibition was “Active”.

Which Drug uptake [3] does the source give for Cl.Cl.O=C(Nc1ccc(O[C@@H]2CCNC2)c(-c2cccc(-c3nn[nH]n3)c2)c1)c1ccc(O[C@H]2CCNC2)c(-c2ccc(F)c(F)c2)c1 here?
The Drug uptake was 6.6 nmol.

And the inhibition [4]?
The inhibition was “Active”.

What about the Drug uptake [5] of the same compound?
The Drug uptake was 77%.

What about the fold induction at 100 µM [6] of the same compound?
The fold induction at 100 µM was 0.969.
